The source of these data is ChEMBL document CHEMBL1152519, “Synthesis, structural activity-relationships, and biological evaluation of novel amide-based allosteric binding site antagonists in NR1A/NR2B N-methyl-D-aspartate receptors” (Bioorg Med Chem, 2009).

pIC50, pKi: −log10 of the molar value.

The test system of data set [1] is MDCK. Nature of the data set: Apparent permeability from apical to basolateral side of MDR1-expressing MDCK cells at 5 uM after 2 hrs by LC-MS/MS analysis. It counts as ADME, cell-based, Canis lupus familiaris. The note with it: dog. The procedure, abridged: (§1)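 MDR1-MDCK monolayers grown 7–11 days on Transwells. Compound at 5 μM in HBSS pH 7.4 (final DMSO ≤1%) added apically (A–B) or basally (B–A). Incubated 2 h at 37 °C; both compartments quantified by LC–MS/MS against a >4-point calibration. Papp given in ×10−6 cm/s; efflux ratio = B–A/A–B. Duplicates.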

Data set [2] addresses Glutamate NMDA receptor; Grin1/Grin2a (Rattus norvegicus) (UniProt P35439+Q00959). Put plainly: Antagonist activity at rat recombinant NR1/NR2A receptor expressed in Xenopus laevis oocytes assessed as inhibition of glutamate/glycine-induced current at 3 uM by two electrode voltage clamp method relative to control. The class given is functional, cell-based. The note with it: Oocyte. The method in brief:
(§2)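 Xenopus oocytes injected with NR1-1a (3–5 ng) plus NR2A, 2B, 2C or 2D cRNA (7–10 ng), kept at 15 °C. Voltage clamp at −40 mV. Responses to 50 μM glutamate + 30 μM glycine with 3 μM compound, as % of response without compound. NR2A oocytes pre-loaded with 50 μM BAPTA-AM. Mean ± SEM, 4–10 oocytes; paired t-test.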

The target of data set [3] is Glutamate receptor ionotropic, kainate 2 (Rattus norvegicus) (UniProt P42260). Put plainly: Antagonist activity at rat recombinant GluR6 expressed in Xenopus laevis oocytes assessed as inhibition of concanavalin A/glutamate-induced current at 3 uM by two electrode voltage clamp method relative to control. It counts as functional, cell-based. The note with it: Oocyte. The procedure, abridged: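 Oocytes expressing homomeric GluR6 (5–10 ng cRNA) pretreated 5 min with 10 μM concanavalin-A. Currents evoked by 100 μM glutamate at −40 mV, with or without 3 μM compound, and given as percent of control. Mean ± SEM of 4–10 oocytes; paired t-test.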
On the technique in general: Two-electrode voltage clamp is typically applied to oocytes expressing channels or transporters.

The target in data set [4] is Glutamate receptor ionotropic, NMDA 2B (Rattus norvegicus, UniProt Q00960). Nature of the data set: Displacement of [3H]ifenprodil form NR2B receptor in Wistar rat cerebral cortex membrane. It counts as tissue-based. In general terms: Displacement assays read how much labelled ligand stays bound in the presence of the test substance.
Data set [5] has as its system MDCK. Nature of the data set: Apparent permeability from basolateral to apical side of MDR1-expressing MDCK cells at 5 uM after 2 hrs by LC-MS/MS analysis. The note with it: dog. It counts as ADME, cell-based, Canis lupus familiaris. The procedure, abridged: as §1
In data set [6] the target is Glutamate NMDA receptor; Grin1/Grin2c (Rattus norvegicus) (UniProt P35439+Q00961). Nature of the data set: Antagonist activity at rat recombinant NR1/NR2C receptor expressed in Xenopus laevis oocytes assessed as inhibition of glutamate/glycine-induced current at 3 uM by two electrode voltage clamp method relative to control. It counts as functional, cell-based. The conditions noted are these: Oocyte. The method in brief: as §2

Data set [7] addresses Glutamate NMDA receptor; GRIN1/GRIN2B (Homo sapiens, UniProt Q05586+Q13224). Nature of the data set: Antagonist activity at human recombinant NR1/NR2B receptor expressed in frog oocytes assessed as inhibition of glutamate/glycine-induced current by two electrode voltage clamp method. It counts as functional, cell-based, Oocyte. The procedure, abridged: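 Human NR1/NR2B cRNA injected into Xenopus oocytes. Two-electrode voltage clamp at −40 mV, 23 °C, 2–7 d after injection. Glutamate/glycine (50–100 μM/30 μM) applied, then with 5–8 compound concentrations. Bath contains 10 μM EDTA; leak-corrected.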

The target in data set [8] is Glutamate NMDA receptor; Grin1/Grin2b (Rattus norvegicus) (UniProt P35439+Q00960). Nature of the data set: Antagonist activity at rat recombinant NR1/NR2B receptor expressed in Xenopus laevis oocytes assessed as inhibition of glutamate/glycine-induced current at 3 uM by two electrode voltage clamp method relative to control. It counts as functional, cell-based. The conditions noted are these: Oocyte. The method in brief:
as §2

The target in data set [9] is Glutamate receptor 1 (Rattus norvegicus) (UniProt P19490). Nature of the data set: Antagonist activity at rat recombinant GluR1 expressed in Xenopus laevis oocytes assessed as inhibition of glutamate-induced current at 3 uM by two electrode voltage clamp method relative to control. It counts as functional, cell-based. The conditions noted are these: Oocyte. The procedure, abridged: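 GluR1 homomers expressed from 5–10 ng cRNA in Xenopus oocytes. Clamped at −40 mV. Currents evoked by 100 μM glutamate with 3 μM compound, expressed as % of control without compound. Mean ± SEM, 4–10 oocytes; paired t-test.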

Data set [10] deals with Ionotropic glutamate receptor NMDA 1/2D (Rattus norvegicus) (UniProt P35439+Q62645). Put plainly: Antagonist activity at rat recombinant NR1/NR2D receptor expressed in Xenopus laevis oocytes assessed as inhibition of glutamate/glycine-induced current at 3 uM by two electrode voltage clamp method relative to control. It counts as functional, cell-based. The note with it: Oocyte. The method in brief:
as §2

For data set [11], the target named is T1, hERG (KCNH2) (Homo sapiens, UniProt Q12809). Nature of the data set: Displacement of [3H]astemizole from human recombinant ERG expressed in HEK293 cells at 10 uM. The class given is cell-based. The conditions noted are these: HEK293 cells expressing human recombinant ERG, probe [3H]astemizole, read-out: Activity.
Data set [12] addresses Adrenergic receptor alpha-1 (Rattus norvegicus) (UniProt P15823+P23944+P43140). Put plainly: Displacement of [3H]prazosin from alpha1 adrenergic receptor in Wistar rat brain membrane at 3 uM. The class given is cell membranes. The method in brief: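 Wistar rat brain membranes. Percent displacement of 0.25 nM [3H]prazosin by 3 μM compound, run in duplicate.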
Data set [13] concerns MDCK. Put plainly: Efflux ratio of permeability from basolateral to apical over apical to basolateral side in MDR1-expressing MDCK cells at 5 uM after 2 hrs by LC-MS/MS analysis. It counts as ADME, cell-based, Canis lupus familiaris. The note with it: dog.
The target in data set [14] is Voltage-gated inwardly rectifying potassium channel KCNH2 (Homo sapiens, UniProt Q12809). Put plainly: Displacement of [3H]astemizole from human recombinant ERG expressed in HEK293 cells. It counts as cell-based.
For data set [15], the target named is T1, hERG (KCNH2). Nature of the data set: Displacement of [3H]astemizole from human recombinant ERG expressed in HEK293 cells at 3 uM. The note with it: HEK293 cells expressing human recombinant ERG, probe [3H]astemizole, read-out: Activity. The class given is cell-based. The method in brief:
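Membranes from HEK293 cells expressing human hERG. Ligand 1.5 nM [3H]-astemizole; displacement at a single test-compound concentration, run in duplicate.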

The nature of data set [16]: Selectivity ratio of IC50 for mouse NR1/NR2B receptor D101A mutant to IC50 for wild type rat NR1/NR2B receptor.

Chain of Glutamate receptor 1 (Rattus norvegicus) (P19490 whole entry): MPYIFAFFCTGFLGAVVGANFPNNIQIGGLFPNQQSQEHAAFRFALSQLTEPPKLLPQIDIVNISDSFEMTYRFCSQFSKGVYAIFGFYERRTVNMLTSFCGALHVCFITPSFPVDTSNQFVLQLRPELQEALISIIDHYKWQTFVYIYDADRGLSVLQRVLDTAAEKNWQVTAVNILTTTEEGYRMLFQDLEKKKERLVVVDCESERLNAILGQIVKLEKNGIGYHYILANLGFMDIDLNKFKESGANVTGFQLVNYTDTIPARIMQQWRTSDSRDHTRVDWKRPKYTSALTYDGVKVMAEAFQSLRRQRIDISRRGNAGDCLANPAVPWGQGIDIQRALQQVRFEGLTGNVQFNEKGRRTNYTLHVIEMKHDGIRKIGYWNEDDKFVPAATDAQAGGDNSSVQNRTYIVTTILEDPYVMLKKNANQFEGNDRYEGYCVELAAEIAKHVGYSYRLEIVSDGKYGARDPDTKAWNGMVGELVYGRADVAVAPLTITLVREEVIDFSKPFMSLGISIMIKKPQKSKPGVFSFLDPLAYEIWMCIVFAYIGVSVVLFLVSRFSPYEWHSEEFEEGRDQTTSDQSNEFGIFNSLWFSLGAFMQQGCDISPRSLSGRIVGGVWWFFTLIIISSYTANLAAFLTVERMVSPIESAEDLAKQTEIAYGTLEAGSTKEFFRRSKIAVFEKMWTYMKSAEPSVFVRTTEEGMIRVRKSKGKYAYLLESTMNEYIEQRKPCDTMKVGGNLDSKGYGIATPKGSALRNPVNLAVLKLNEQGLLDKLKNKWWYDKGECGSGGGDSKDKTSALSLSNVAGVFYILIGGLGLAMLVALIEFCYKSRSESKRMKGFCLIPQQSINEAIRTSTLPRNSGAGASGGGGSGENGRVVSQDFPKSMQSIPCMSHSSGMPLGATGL
Chain of Glutamate NMDA receptor; GRIN1/GRIN2B (Q13224 whole entry, other chains not shown): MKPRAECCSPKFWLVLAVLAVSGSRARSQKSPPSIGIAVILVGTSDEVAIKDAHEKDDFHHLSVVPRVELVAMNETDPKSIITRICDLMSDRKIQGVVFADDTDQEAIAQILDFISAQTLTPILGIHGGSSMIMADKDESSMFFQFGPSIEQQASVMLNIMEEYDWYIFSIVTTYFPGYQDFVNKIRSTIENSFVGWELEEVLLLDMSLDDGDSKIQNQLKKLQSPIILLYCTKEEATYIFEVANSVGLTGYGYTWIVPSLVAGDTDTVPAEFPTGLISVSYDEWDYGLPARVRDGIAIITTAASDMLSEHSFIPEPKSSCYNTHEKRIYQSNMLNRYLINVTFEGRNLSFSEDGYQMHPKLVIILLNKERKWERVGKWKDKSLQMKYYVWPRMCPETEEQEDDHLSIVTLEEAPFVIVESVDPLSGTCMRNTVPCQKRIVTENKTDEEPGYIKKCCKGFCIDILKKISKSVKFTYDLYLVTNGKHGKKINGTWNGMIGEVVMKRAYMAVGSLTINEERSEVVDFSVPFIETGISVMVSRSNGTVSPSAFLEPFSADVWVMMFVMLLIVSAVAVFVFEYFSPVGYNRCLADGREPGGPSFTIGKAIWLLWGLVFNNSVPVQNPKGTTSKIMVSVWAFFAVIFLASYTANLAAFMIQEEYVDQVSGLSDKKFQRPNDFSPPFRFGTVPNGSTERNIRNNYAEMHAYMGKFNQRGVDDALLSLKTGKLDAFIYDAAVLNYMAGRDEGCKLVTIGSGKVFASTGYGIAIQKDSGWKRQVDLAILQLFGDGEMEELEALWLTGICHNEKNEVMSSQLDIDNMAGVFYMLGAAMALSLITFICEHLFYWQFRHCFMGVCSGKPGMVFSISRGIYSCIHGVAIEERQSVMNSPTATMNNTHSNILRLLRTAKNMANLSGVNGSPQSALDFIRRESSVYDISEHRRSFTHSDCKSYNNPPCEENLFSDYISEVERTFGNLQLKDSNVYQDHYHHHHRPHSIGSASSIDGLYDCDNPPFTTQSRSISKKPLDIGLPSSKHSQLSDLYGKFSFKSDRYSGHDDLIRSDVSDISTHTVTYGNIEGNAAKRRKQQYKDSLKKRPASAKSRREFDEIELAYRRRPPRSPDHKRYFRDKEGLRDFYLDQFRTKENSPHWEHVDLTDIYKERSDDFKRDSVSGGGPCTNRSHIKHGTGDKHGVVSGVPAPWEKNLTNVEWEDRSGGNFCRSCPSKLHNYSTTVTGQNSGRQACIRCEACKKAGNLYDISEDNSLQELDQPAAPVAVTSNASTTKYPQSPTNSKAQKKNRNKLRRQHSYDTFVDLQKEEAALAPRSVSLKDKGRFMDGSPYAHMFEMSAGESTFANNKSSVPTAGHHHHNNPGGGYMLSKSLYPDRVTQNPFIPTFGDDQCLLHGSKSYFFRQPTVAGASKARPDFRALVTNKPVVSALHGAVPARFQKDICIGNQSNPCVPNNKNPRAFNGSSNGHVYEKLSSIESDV
T1 sequence (Q12809 whole entry): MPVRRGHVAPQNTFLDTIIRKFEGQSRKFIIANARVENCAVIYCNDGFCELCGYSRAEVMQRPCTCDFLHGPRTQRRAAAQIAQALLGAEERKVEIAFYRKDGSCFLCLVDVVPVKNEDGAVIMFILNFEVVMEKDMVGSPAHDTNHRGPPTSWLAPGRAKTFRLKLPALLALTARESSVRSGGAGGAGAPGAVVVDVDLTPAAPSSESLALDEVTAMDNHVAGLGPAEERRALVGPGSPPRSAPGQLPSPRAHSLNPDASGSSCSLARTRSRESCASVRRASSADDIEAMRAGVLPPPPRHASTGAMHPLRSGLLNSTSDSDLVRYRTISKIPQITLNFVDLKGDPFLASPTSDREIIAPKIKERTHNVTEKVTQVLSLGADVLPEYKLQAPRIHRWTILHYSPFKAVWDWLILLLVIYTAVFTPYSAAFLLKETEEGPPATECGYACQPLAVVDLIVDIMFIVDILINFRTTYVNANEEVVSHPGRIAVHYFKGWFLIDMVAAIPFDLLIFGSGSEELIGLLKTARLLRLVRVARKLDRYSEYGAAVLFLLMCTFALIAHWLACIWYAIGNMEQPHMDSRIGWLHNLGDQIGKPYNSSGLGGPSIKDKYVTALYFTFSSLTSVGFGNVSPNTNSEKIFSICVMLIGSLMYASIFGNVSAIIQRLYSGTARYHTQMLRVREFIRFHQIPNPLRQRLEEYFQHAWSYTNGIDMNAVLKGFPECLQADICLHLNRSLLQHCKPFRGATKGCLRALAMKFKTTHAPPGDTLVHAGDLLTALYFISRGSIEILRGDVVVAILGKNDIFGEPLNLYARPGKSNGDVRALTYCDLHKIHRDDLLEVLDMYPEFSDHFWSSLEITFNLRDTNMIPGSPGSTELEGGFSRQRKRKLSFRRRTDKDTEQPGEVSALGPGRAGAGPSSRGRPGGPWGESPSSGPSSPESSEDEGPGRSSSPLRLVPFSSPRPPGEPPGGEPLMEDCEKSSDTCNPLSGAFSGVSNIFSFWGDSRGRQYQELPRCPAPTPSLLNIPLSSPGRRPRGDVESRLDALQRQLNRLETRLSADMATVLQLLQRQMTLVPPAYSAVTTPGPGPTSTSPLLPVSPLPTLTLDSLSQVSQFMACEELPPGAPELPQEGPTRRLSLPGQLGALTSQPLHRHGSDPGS
Chain of Glutamate receptor ionotropic, kainate 2 (Rattus norvegicus) (P42260 whole entry): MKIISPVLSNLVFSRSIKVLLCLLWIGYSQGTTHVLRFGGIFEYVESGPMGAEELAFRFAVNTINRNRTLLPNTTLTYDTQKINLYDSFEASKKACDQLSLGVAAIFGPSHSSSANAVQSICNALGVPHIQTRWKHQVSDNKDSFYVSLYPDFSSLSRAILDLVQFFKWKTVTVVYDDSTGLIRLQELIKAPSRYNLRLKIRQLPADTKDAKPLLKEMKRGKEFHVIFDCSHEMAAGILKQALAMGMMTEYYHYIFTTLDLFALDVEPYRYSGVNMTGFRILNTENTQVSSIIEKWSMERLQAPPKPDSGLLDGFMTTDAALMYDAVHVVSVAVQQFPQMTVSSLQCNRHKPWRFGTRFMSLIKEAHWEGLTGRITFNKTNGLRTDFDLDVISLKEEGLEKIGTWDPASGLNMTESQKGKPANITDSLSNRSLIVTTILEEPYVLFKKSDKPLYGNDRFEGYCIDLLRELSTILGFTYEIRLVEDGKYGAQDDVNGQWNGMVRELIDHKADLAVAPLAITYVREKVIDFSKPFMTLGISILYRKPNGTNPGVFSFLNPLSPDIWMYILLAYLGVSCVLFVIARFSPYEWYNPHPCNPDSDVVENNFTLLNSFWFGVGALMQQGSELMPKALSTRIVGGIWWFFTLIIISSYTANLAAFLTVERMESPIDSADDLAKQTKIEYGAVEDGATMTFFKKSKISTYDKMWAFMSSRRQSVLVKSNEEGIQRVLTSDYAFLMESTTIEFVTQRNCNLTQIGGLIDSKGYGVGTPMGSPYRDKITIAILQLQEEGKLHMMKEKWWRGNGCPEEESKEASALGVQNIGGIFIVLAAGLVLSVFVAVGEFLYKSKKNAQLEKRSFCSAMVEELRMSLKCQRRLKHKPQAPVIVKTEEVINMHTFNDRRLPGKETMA

For `CS(=O)(=O)Nc1ccc(OCC(=O)N2CCN(c3ccc(Cl)c(Cl)c3)CC2)cc1`, the results for the Papp in the data set with MDCK [1] and in the data set on MDCK [5] were 4.76 ×10⁻⁶ cm/s and 42.4 ×10⁻⁶ cm/s, respectively. Moreover, the % response is 89% in [2]; 101% in data set [3]; 94% in data set [6]; 18% in [8]; 101% in data set [9]; 106% in data set [10]. The same compound had a negative logarithm of the Ki (pKi) in data set [4] of 6.09. Moreover, the pIC50 in data set [7] was 6.78. The inhibition at 10 µM on hERG (KCNH2) [11] was found to be 93%. Also, the Activity in data set [12] amounted to 90%.
In the case of `CS(=O)(=O)Nc1ccc(OCCN2CCN(c3ccc(Cl)c(Cl)c3)C2=O)cc1`, in the data set on MDCK [13], the Ratio turned out to be 3.1. Moreover, the Papp was found to be 12.9 ×10⁻⁶ cm/s with MDCK [1] and 40.2 ×10⁻⁶ cm/s in the data set on MDCK [5]. The % response turned out to be 105% in data set [2]; 103% in [3]; 98% in [6]; 20% in [8]; 98% in data set [9]; 98% in data set [10]. The pKi in data set [4] was 6.52. Moreover, the pIC50 in data set [7] is 6.14. Moreover, the inhibition at 10 µM at hERG (KCNH2) [11] amounted to 71%. Moreover, the Activity in data set [12] was 23%.
On to `CS(=O)(=O)Nc1ccc(CCC(=O)NC/C=C/c2ccc(Cl)c(Cl)c2)cc1`, for which the % response in data set [2] was 99%; in data set [3], 100%; in data set [6] it was 95%; in data set [8], 18%; in data set [9], 104%; in data set [10] it was 88%. In addition, the pKi in [14] was 5.52. Moreover, the pIC50 in data set [7] is 7.30. Moreover, at hERG (KCNH2) [15], the inhibition at 3 µM was found to be 47%. In data set [12], this compound had an Activity of 16%.
For `CS(=O)(=O)Nc1ccc(CCC(=O)NNC(=O)Nc2ccc(Cl)c(Cl)c2)cc1`, the % response was 101% in data set [2]; 99% in [3]; 96% in data set [6]; 6% in [8]; 100% in data set [9]; 91% in data set [10]. In addition, the Ratio IC50 in [16] was 51. In data set [7], the pIC50 was 7.55. At hERG (KCNH2) [11], the inhibition at 10 µM is 3%. The Activity in [12] was determined as 5%.

One may read the Papp as a coefficient for how fast a substance crosses the barrier. A word on the pKi: it is the negative decadic logarithm of the Ki, by convention in mol/L. One may read the pIC50 as the negative decadic logarithm of the IC50, by convention in mol/L.
